High-throughput results (PubChem)
NOD2 RIPK2 PPI – NOD2-RIPK2 binding disruptors in cells, primary screen, fluorescence, CHO cells, BLA complementation; CCF4 ratio; inhibition, % at 4.98 µM; actives 0.38% (n = 360,000); AID 624267, 2012; in the data active means inhibition above about 21%
MC4R antag cAMP – MC4R antagonists of cAMP signaling, primary screen, cell-based, TR-FRET, antagonist arm of biased-ligand search. Melanocortin receptor 4 (Homo sapiens), P32245. MC4R-expressing cells, MTII-stimulated cAMP, LANCE TR-FRET. inhibition, % at 6.5 µM. actives 0.48% (n = 360,000). AID 540295, 2011;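 active means inhibition above its plate's cutoff, the mean of tested wells on that plate plus 3 SD, cut at about 29% in these data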
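System: U2OS cells stably expressing human melanocortin 4 receptor (MC4R). Reagent: Melanotan II challenge after compound preincubation. Doses: 6.5 µM. Times: 30-min compound, 1-h challenge, 1-h detection, room temperature. Measured by: TR-FRET with Eu-cAMP and labeled anti-cAMP, 671 nm. Replicates: singlicate.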
TLR4-MyD88 BLA – inhibitors of TLR4-MyD88 association in cells, primary screen, cell-based, HeLa CL3-4, BLA complementation, FRET ratio; Toll-like receptor 4 (Homo sapiens) + Myeloid differentiation primary response protein …; HeLa CL3-4 TLR4/MyD88 BLA complementation; inhibition, % at 8.4 µM; actives 0.18% (n = 200,000); AID 861, 2007; in the data active means inhibition above about 25%
MIN6 prolif-1 – inducers of MIN6 beta-cell proliferation, primary screen, ATP luminescence, uHTS; MIN6 cells proliferation, ATPlite luminescence, 48 h; cells starved in 0.2% serum; 100% = growth in 10% serum; proliferation, % at 10 µM; actives 0.29% (n = 330,000);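 active means compounds whose signal lies at least 3.5 SD above the mean of all wells on their plate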
MC4R ag barr – MC4R agonists recruiting beta-arrestin, primary screen, cell-based, luminescence, agonist arm of biased-ligand search; U2OS MC4R beta-arrestin complementation; percent of melanotan II response, DMSO zero; actives 0.98% (n = 360,000); Melanocortin receptor 4 (Homo sapiens), P32245; activation, % at 8.9 µM;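 active means activation above a per-plate cutoff, the mean activation of sample wells on that plate plus 3 SD, cut at about 8% in these data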
TLR9-MyD88 inh – inhibitors of TLR9-MyD88 association in cells, primary screen, cell-based, CHO, BLA complementation, fluorescence; inhibition, % at 4.98 µM; Toll-like receptor 9 (Homo sapiens) + Myeloid differentiation primary response protein …; actives 0.21% (n = 340,000); CCF4 FRET ratio; AID 504734, 2011;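 active means inhibition above the mean over all tested compounds plus 3 SD, cut at about 21% in these data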
MIN6 prolif-2 – inducers of beta-cell proliferation in MIN6, confirmation, MIN6 cells, mouse; ATPlite luminescence, 48 h; cells kept in 0.2% serum; scaled between 0.2% and 10% serum; shares compounds with MIN6 prolif-1; 920 tested, under 10 active; proliferation increase, % at 50 µM;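 active means proliferation increase above 40% at any of the four tested concentrations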
Hits are given with their value; i = inactive; nt = not tested or not shown. Most compounds without a hit are left out; they make up all but 2.1% or so of the library.

SMILES | NOD2 RIPK2 PPI | MC4R antag cAMP | TLR4-MyD88 BLA | MIN6 prolif-1 | MC4R ag barr | TLR9-MyD88 inh | MIN6 prolif-2
COc1cccc(-c2nnc3n2N=C(c2cc(OC)ccc2OC)CS3)c1 | i | i | i | 8.0 | i | i | i
CC1CC(C)CN(C(=O)c2cc(S(=O)(=O)N3CCCCC3)ccc2Cl)C1 (centres undefined) | i | i | nt | 14.0 | i | i | i
CCCc1cc(=O)[nH]c(SCC(=O)c2ccc3c(c2)OCCO3)n1 | i | i | i | 0.0 | i | i | i
CC1CCN(c2ccc3c(c2)S(=O)(=O)c2cccc(C(=O)NCc4cccc(F)c4)c2C3=O)CC1 | i | i | nt | i | i | i | nt
Cc1ccc(Sc2ccc(/C=N/O)cc2[N+](=O)[O-])cc1 | i | i | i | i | i | i | nt
Cc1c(-c2ccccc2)[n+](=O)c2c(n1[O-])CCC2 | i | i | i | 8.9 | i | i | i
O=c1cc(CSc2ccccn2)c2ccccc2[nH]1 | i | i | i | i | i | i | nt
Cn1c(=O)[nH]c(=O)c2c1nc1n2CCCN1CCc1ccccc1 | i | i | i | 7.2 | i | i | i
COCC(C)NC(=O)c1cccc(Cl)c1 (centres undefined) | i | i | i | i | i | i | nt
Cc1cc(C)cc(OCC(=O)Nc2ccc(N3CCN(S(C)(=O)=O)CC3)cc2)c1 | i | i | i | i | i | i | nt
CCN(CC)CCCC1(CN)OCCc2ccccc21 (centres undefined) | i | i | i | 8.4 | i | i | i
CNCc1nc2ccccc2[nH]1 | i | i | i | i | i | i | nt
COc1ccc(C(=O)NC2CCN(C(=O)NCc3ccccc3)CC2)cc1 | i | i | nt | i | i | i | nt
Clc1ccc(-c2cnc3ccccc3n2)cc1 | i | i | i | 5.4 | i | i | i
CC1CCC(NC(=O)CN2C(=O)NC3(CCCCC3C)C2=O)CC1 (centres undefined) | i | i | nt | i | i | i | nt
O=C(Cc1cccs1)N1CCN(S(=O)(=O)c2ccccc2)CC1 | i | i | i | 7.2 | i | i | i
O=C(Cn1cc2c(n1)CCCCC2)NCc1ccccc1 | i | i | nt | i | i | i | nt
O=C(COC(=O)c1ccc(NS(=O)(=O)c2cccs2)cc1O)NCc1ccccc1 | i | i | i | i | i | i | nt
CN(C=O)c1cc([N+](=O)[O-])ccc1OCc1ccccc1 | i | i | nt | nt | i | i | nt
COc1ccc(O)c(CN2CCC(n3nccc3NC(=O)CCOc3ccccc3)CC2)c1 | i | i | nt | i | i | i | nt
CCCCn1c(SCC(=O)c2cc(OC)ccc2OC)nc2cc(S(N)(=O)=O)ccc21 | i | i | i | 0.0 | i | i | i
CCCCN(CC)C(=O)c1cc2c(=O)n3cccc(C)c3nc2s1 | i | i | nt | 10.9 | i | i | i
COc1cc2c(cc1OC)/C(=C/C(=O)c1ccc([N+](=O)[O-])c(C)c1)NCC2 | i | i | nt | 11.5 | i | i | i
CCc1ccc(S(=O)(=O)NCc2ccc(C(=O)NCCN(Cc3ccccc3)C(C)C)cc2)cc1 | i | i | nt | nt | i | nt | nt
CCOC(=O)c1ccc(NC(=O)CSc2nc(=O)n3cccc(C)c3n2)cc1 | i | i | nt | i | i | i | nt
CNc1nc(Nc2ccccc2)nc(OCC(F)(F)F)n1 | i | i | i | 7.0 | i | i | i
CCc1nc2ccccc2c(C(=O)Nc2cc(C)ccc2C)c1C | i | i | nt | 5.8 | i | i | i
